Values after ≈ are worked out from the molar mass of the structure shown.
Legend:
Assay type in all cases: functional
Human alphaherpesvirus 2 [1] = test: Antiviral activity against Herpes Simplex Virus-2(196)
Human alphaherpesvirus 2 [2] = test: Antiviral activity against Herpes Simplex Virus-2(G)
Human alphaherpesvirus 2 [3] = test: Antiviral activity against Herpes Simplex Virus-2(Lyons)
Human alphaherpesvirus 1 [4] = test: Antiviral activity against Herpes Simplex Virus-1(F)
Human alphaherpesvirus 1 [5] = test: Antiviral activity against Herpes Simplex Virus-1(KOS)
Human alphaherpesvirus 1 [6] = test: Antiviral activity against Herpes Simplex Virus-1 (McIntyre)
L1210 [7] = test: Cytostatic activity against proliferation of L1210/0 cells; conditions: Mus musculus, read-out: ID50 (the source's name)
Summary of the method: (§1)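 Murine leukemia L1210 cells: parental L1210/0 and L1210/BdUrd, a thymidine-kinase-deficient mutant selected from L1210/0 by growth in the presence of 260 µg/mL 5-bromo-2'-deoxyuridine. Value is the dose inhibiting tumor cell proliferation by 50% (ID50).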

L1210 [8] = test: Cytostatic activity against proliferation of L1210/BdU cells; conditions: Mus musculus, read-out: ID50 (the source's name); summary of the method: as §1
Raji [9] = test: Cytostatic activity against proliferation of Raji/0 cells; conditions: Homo sapiens, read-out: ID50 (the source's name)
Raji [10] = test: Cytostatic activity against proliferation of Raji/TK cells; conditions: Homo sapiens, read-out: ID50 (the source's name)
[11] = test system: Vesicular stomatitis virus; test: Antiviral activity against vesicular stomatitis virus
Vaccinia virus = test: Antiviral activity against vaccinia virus; conditions: Orthopoxvirus vaccinia
L1210 [12] = test: Compound was tested for Cytostatic activity against proliferation of L1210/0 cells (murine leukemia L1210 cell line); conditions: Mus musculus, read-out: ID50 (the source's name); summary of the method: as §1
L1210 [13] = test: Compound was tested for Cytostatic activity against proliferation of L1210/BdU cells (thymidine kinase deficient L1210 cell line); conditions: Mus musculus, read-out: ID50 (the source's name); summary of the method: as §1
Raji [14] = test: Compound was tested for Cytostatic activity against proliferation of Raji/0 cells (human lymphoblast Raji cells line); conditions: read-out: ID50 (the source's name)
Raji [15] = test: Compound was tested for Cytostatic activity against proliferation of Raji/TK cells (thymidine kinase deficient Raji cell line); conditions: Homo sapiens, read-out: ID50 (the source's name)

Structure (SMILES)	MIC50 (Human alphaherpesvirus 2 [1]) [µg/mL]	MIC50 (Human alphaherpesvirus 2 [2]) [µg/mL]	MIC50 (Human alphaherpesvirus 2 [3]) [µg/mL]	MIC50 (Human alphaherpesvirus 1 [4]) [µg/mL]	MIC50 (Human alphaherpesvirus 1 [5]) [µg/mL]	MIC50 (Human alphaherpesvirus 1 [6]) [µg/mL]	IC50 (L1210 [7]) [µg/mL]	IC50 (L1210 [8]) [µg/mL]	IC50 (Raji [9]) [µg/mL]	IC50 (Raji [10]) [µg/mL]	MIC50 [11] [µg/mL]	MIC50 (Vaccinia virus) [µg/mL]	IC50 (L1210 [12]) [µg/mL]	IC50 (L1210 [13]) [µg/mL]	IC50 (Raji [14]) [µg/mL]	IC50 (Raji [15]) [µg/mL]
CCCc1cn([C@H]2C[C@H](O)[C@@H](CO)O2)c(=O)[nH]c1=O	40 (≈ 148 µM)	10 (≈ 37 µM)	7 (≈ 25.9 µM)	7 (≈ 25.9 µM)	2 (≈ 7.4 µM)	2 (≈ 7.4 µM)	> 500	> 500	> 500	> 500	> 200	200 (≈ 740 µM)	–	–	–	–
CCCCCCc1cn([C@H]2C[C@H](O)[C@@H](CO)O2)c(=O)[nH]c1=O	–	400 (≈ 1280 µM)	300 (≈ 960 µM)	> 400	> 400	300 (≈ 960 µM)	172 (≈ 551 µM)	195 (≈ 624 µM)	151 (≈ 483 µM)	173 (≈ 554 µM)	–	300 (≈ 960 µM)	–	–	–	–
CCCCCCc1cn([C@H]2C[C@@H]3OP(=O)(O)OC[C@H]3O2)c(=O)[nH]c1=O.N	> 400	> 400	300	> 400	> 400	> 400	> 500	> 500	> 500	> 500	> 400	> 400	–	–	–	–
CCCCc1cn([C@H]2C[C@@H]3OP(=O)(O)OC[C@H]3O2)c(=O)[nH]c1=O.N	> 400	> 400	300	> 400	> 400	> 400	28.4	33.5	82	165	> 400	300	–	–	–	–
CCCCCc1cn([C@H]2C[C@@H]3OP(=O)(O)OC[C@H]3O2)c(=O)[nH]c1=O.N	> 400	> 400	> 400	> 400	> 400	> 400	> 500	> 500	> 500	> 500	> 400	> 400	–	–	–	–
CCCCc1cn([C@H]2C[C@H](O)[C@@H](CO)O2)c(=O)[nH]c1=O	> 400	150 (≈ 528 µM)	20 (≈ 70.3 µM)	70 (≈ 246 µM)	20 (≈ 70.3 µM)	20 (≈ 70.3 µM)	> 500	> 500	> 500	> 500	> 400	300 (≈ 1060 µM)	–	–	–	–
CCc1cn([C@H]2C[C@@H]3OP(=O)(O)OC[C@H]3O2)c(=O)[nH]c1=O.N	150	10	7	70	70	70	55	> 500	60	> 500	> 400	70	–	–	–	–
CCCCCCCCc1cn([C@H]2C[C@@H]3OP(=O)(O)OC[C@H]3O2)c(=O)[nH]c1=O.N	> 200	> 200	> 200	> 200	> 200	> 200	164	193	165	184	> 200	20	–	–	–	–
CCCCCc1cn([C@H]2C[C@H](O)[C@@H](CO)O2)c(=O)[nH]c1=O	> 400	70 (≈ 235 µM)	70 (≈ 235 µM)	10 (≈ 33.5 µM)	20 (≈ 67 µM)	40 (≈ 134 µM)	476 (≈ 1600 µM)	477 (≈ 1600 µM)	334 (≈ 1120 µM)	328 (≈ 1100 µM)	> 400	300 (≈ 1010 µM)	–	–	–	–
CC(C)c1cn([C@H]2C[C@@H]3OP(=O)(O)OC[C@H]3O2)c(=O)[nH]c1=O.N	> 200	> 200	> 200	> 200	> 200	> 200	> 500	> 500	> 500	> 500	> 200	> 200	–	–	–	–
CCCc1cn([C@H]2C[C@@H]3OP(=O)(O)OC[C@H]3O2)c(=O)[nH]c1=O.N	> 400	400	400	300	150	150	> 500	> 500	> 500	> 500	> 400	> 400	–	–	–	–
CCCCCCCCc1cn([C@H]2C[C@H](O)[C@@H](CO)O2)c(=O)[nH]c1=O	> 100	100 (≈ 294 µM)	100 (≈ 294 µM)	> 100	> 100	> 100	66 (≈ 194 µM)	72 (≈ 212 µM)	52 (≈ 153 µM)	140 (≈ 411 µM)	> 100	7 (≈ 20.6 µM)	–	–	–	–
O=c1[nH]c(=O)n([C@H]2C[C@H](O)[C@@H](CO)O2)cc1/C=C/Br [BRIVUDINE]	100 (≈ 300 µM)	1 (≈ 3 µM)	1 (≈ 3 µM)	0.02 (≈ 0.06 µM)	0.02 (≈ 0.06 µM)	0.02 (≈ 0.06 µM)	–	–	–	–	> 400	2 (≈ 6 µM)	–	–	–	–
CCc1cn([C@H]2C[C@H](O)[C@@H](CO)O2)c(=O)[nH]c1=O [EDOXUDINE]	2 (≈ 7.8 µM)	0.4 (≈ 1.56 µM)	0.2 (≈ 0.78 µM)	2 (≈ 7.8 µM)	0.7 (≈ 2.73 µM)	0.2 (≈ 0.78 µM)	1.6 (≈ 6.24 µM)	> 500	2.9 (≈ 11.3 µM)	> 500	> 400	0.7 (≈ 2.73 µM)	–	–	–	–
CC(C)c1cn([C@H]2C[C@H](O)[C@@H](CO)O2)c(=O)[nH]c1=O [EPERVUDINE]	400 (≈ 1480 µM)	40 (≈ 148 µM)	100 (≈ 370 µM)	2 (≈ 7.4 µM)	7 (≈ 25.9 µM)	1 (≈ 3.7 µM)	–	–	–	–	> 400	300 (≈ 1110 µM)	> 500	> 500	> 500	> 500

Reference: ChEMBL document CHEMBL1123153, “Synthesis and antitumor and antiviral properties of 5-alkyl-2'-deoxyuridines, 3',5'-cyclic monophosphates, and neutral cyclic triesters” (1986)
